Experimental data published in ChEMBL document CHEMBL2331253, “Atropisomeric dihydroanthracenones as inhibitors of multiresistant Staphylococcus aureus” (J Med Chem, 2013).
≈ marks a conversion by molar mass, not a printed value. Calls of active or inactive are those of the source. The calls are words filed in the database; no cut-off is given here.

Legend:
[1] = tested on: Bacillus subtilis; assay: Induction of recA promoter in Bacillus subtilis YB3001 using 4-methylumbelliferyl beta D-galactopyranoside as substrate incubated for 3 hrs prior to substrate addition measured after 1 hr by beta galactosidase reporter gene assay relative to control; assay type: functional
Summary of the method: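 recA–β-galactosidase reporter in B. subtilis YB3001. Twofold compound dilutions in lysogeny broth were inoculated with mid-exponential cells and incubated 3 h at 37 °C, then frozen at −20 °C overnight. Cells were lysed with lysozyme (30 min, 37 °C) and Triton X-100. MUG was added and incubated 1 h at 25 °C. Fluorescence read at ex 360/em 450 nm.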

[2] = tested on: Bacillus subtilis; assay: Induction of yorB promoter in Bacillus subtilis IS34 after 3 hrs at 0.01 to 100 ug/ml by luciferase reporter gene assay; assay type: functional
Summary of the method: (§1)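 Promoter–firefly luciferase fusions were built in B. subtilis IS34. Luminescence was read in a plate reader and expressed as percent of the untreated control. One representative experiment.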

[3] = tested on: Bacillus subtilis; assay: Induction of yorB promoter in Bacillus subtilis IS34 after 3 hrs by luciferase reporter gene assay relative to control; assay type: functional; summary of the method: as §1
[4] = tested on: Bacillus subtilis; assay: Induction of bmrC promoter in Bacillus subtilis IS34 promoter at 64 ug/mL after 3 hrs by luciferase reporter gene assay; assay type: functional, organism-based; summary of the method: as §1
[5] = tested on: Bacillus subtilis; assay: Induction of helD promoter in Bacillus subtilis IS34 at 64 ug/mL after 3 hrs by luciferase reporter gene assay; assay type: functional, organism-based; summary of the method: as §1
[6] = tested on: Bacillus subtilis; assay: Induction of liaI promoter in Bacillus subtilis IS34 promoter at 64 ug/mL after 3 hrs by luciferase reporter gene assay; assay type: functional, organism-based; summary of the method: as §1
[7] = tested on: Bacillus subtilis; assay: Antibacterial activity against Bacillus subtilis subsp. subtilis str. 168 trpC2 assessed as growth inhibition measured at 5 mins interval over 20 hrs by spectrophotometric analysis relative to control; assay type: functional, organism-based
Summary of the method: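 B. subtilis 168 trpC2 was grown in lysogeny broth, shaken, at 37 °C. Dilution and inoculum were as for broth microdilution. OD600 was read every 5 min over 20 h in untreated versus treated cultures.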

[8] = tested on: Staphylococcus aureus; assay: Antibacterial activity against Staphylococcus aureus subsp. aureus Mu50 assessed as growth inhibition measured at 5 mins interval over 20 hrs by spectrophotometric analysis relative to control; assay type: functional
Summary of the method: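 S. aureus Mu50 was grown in Mueller−Hinton broth at 37 °C with shaking between reads. Dilution and inoculum were as for broth microdilution, with compound at 0.031–64 μg/mL. OD600 was read at 5 min intervals over 20 h against an untreated control. Run in triplicate.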

[9] = tested on: Klebsiella pneumoniae; assay: Antibacterial activity against doxycycline, kanamycin-resistant Klebsiella pneumoniae ATCC 27799 assessed as growth inhibition by CLSI broth microdilution method; assay type: functional
Summary of the method: (§2)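 MICs determined by CLSI broth microdilution in Mueller–Hinton broth. Inoculum was prepared by direct colony suspension, at 5 × 10^5 CFU/mL.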

[10] = tested on: Escherichia coli; assay: Antibacterial activity against ciprofloxacin-resistant Escherichia coli WT-3-1 MB2 assessed as growth inhibition by CLSI broth microdilution method; assay type: functional; summary of the method: as §2
[11] = tested on: Escherichia coli; assay: Antibacterial activity against Escherichia coli ATCC 25922 assessed as growth inhibition by CLSI broth microdilution method; assay type: functional
[12] = tested on: Bacillus subtilis; assay: Antibacterial activity against Bacillus subtilis subsp. subtilis str. 168 trpC2 assessed as growth inhibition by CLSI broth microdilution method; assay type: functional
[13] = tested on: Enterococcus faecium; assay: Antibacterial activity against clarithromycin, erythromycin, telithromycin, vancomycin-resistant Enterococcus faecium 6011 assessed as growth inhibition by CLSI broth microdilution method; assay type: functional; summary of the method: as §2
[14] = tested on: Enterococcus faecalis; assay: Antibacterial activity against clarithromycin, erythromycin, moxifloxacin, telithromycin, vancomycin-resistant Enterococcus faecalis UW 2689 assessed as growth inhibition by CLSI broth microdilution method; assay type: functional; summary of the method: as §2
[15] = tested on: Streptococcus agalactiae; assay: Antibacterial activity against doxycycline-intermediate Streptococcus agalactiae 013761 assessed as growth inhibition by CLSI broth microdilution method; assay type: functional
[16] = tested on: Streptococcus pneumoniae; assay: Antibacterial activity against Streptococcus pneumoniae ATCC 49619 assessed as growth inhibition by CLSI broth microdilution method; assay type: functional
[17] = tested on: Staphylococcus aureus; assay: (§3) Antibacterial activity against amoxicillin, chloramphenicol, ciprofloxacin, clindamycin, erythromycin, fosmidomycin, gentamycin, kanamycin, nitrofurantoin, telithromycin, methicillin-resistant Staphylococcus aureus 25697 assessed as growth inhibition by CLSI broth microdilution method; assay type: functional; summary of the method: as §2
[18] = tested on: Staphylococcus aureus; assay: Antibacterial activity against Staphylococcus aureus ATCC 29213 assessed as growth inhibition by CLSI broth microdilution method; assay type: functional; summary of the method: as §2
[19] = tested on: BALB/3T3; assay: Cytotoxicity against mouse BALB/3T3 cells assessed as growth inhibition after 48 hrs by Alamar blue assay; assay type: cell-based; conditions: BALB/3T3, 48 h
Summary of the method: (§4)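 THP-1 cells were kept in RPMI-1640 with 10% FCS. BALB/3T3 cells were kept in DMEM with 10% FCS. Cells were plated at 10^4 per well without antibiotics and exposed to 0.016−32 μg/mL (final, 0.32% DMSO) for 48 h at 37 °C, 5% CO2. AlamarBlue was added for 24 h more. Fluorescence (ex 560/em 600 nm) was expressed relative to untreated cells.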

[20] = tested on: THP-1; assay: Cytotoxicity against human THP1 cells assessed as growth inhibition after 48 hrs by Alamar blue assay; assay type: cell-based; conditions: THP-1, 48 h; summary of the method: as §4
[21] = tested on: Pseudomonas aeruginosa; assay: Antibacterial activity against ceftazidime, ciprofloxacin, cefepime, gentamycin, imipenem, meropenem, piperacillin/tazobactam-resistant Pseudomonas aeruginosa 63230 assessed as growth inhibition by CLSI broth microdilution method; assay type: functional; summary of the method: as §2
[22] = tested on: Streptococcus pyogenes; assay: Antibacterial activity against doxycycline-intermediate Streptococcus pyogenes 014327 assessed as growth inhibition by CLSI broth microdilution method; assay type: functional
[23] = tested on: Staphylococcus aureus; assay: (§5) Antibacterial activity against ceftazidime, clarithromycin, ciprofloxacin, clindamycin, doxycycline, erythromycin, methicillin, moxifloxacin, kanamycin, telithromycin, rifampicin, methicillin-resistant, vancomycin-intermediate Staphylococcus aureus subsp. aureus Mu50 assessed as growth inhibition by CLSI broth microdilution method; assay type: functional; summary of the method: as §2
[24] = tested on: Staphylococcus aureus; assay: as §3, with “assessed as concentration required for partial growth inhibition” for “assessed as growth inhibition”; assay type: functional
[25] = tested on: Bacillus subtilis; assay: Antibacterial activity against Bacillus subtilis subsp. subtilis str. 168 trpC2 assessed as induction of SOS response-mediated DNA degradation at 0.125 ug/mL after 120 mins by DAPI staining-based fluorescence microscopic analysis; assay type: functional, organism-based
Summary of the method: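 B. subtilis 168 trpC2 was grown in lysogeny broth to OD600 0.1−0.3, then treated in plates at 37 °C with shaking. Aliquots were taken 30−180 min after addition and stained 60 s with DAPI (1 μg/mL stock). Cells were immobilized on 1% agarose slides and imaged by phase contrast and fluorescence. Performed twice.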

[26] = tested on: Bacillus subtilis; assay: Induction of yorB promoter in Bacillus subtilis IS34 after 3 hrs at 0.001 to 10 ug/ml by luciferase reporter gene assay; assay type: functional; summary of the method: as §1
[27] = tested on: Bacillus subtilis; assay: Antibacterial activity against Bacillus subtilis subsp. subtilis str. 168 trpC2 assessed as concentration required for partial growth inhibition by CLSI broth microdilution method; assay type: functional
[28] = tested on: Staphylococcus aureus; assay: as §5, with “assessed as concentration required for partial growth inhibition” for “assessed as growth inhibition”; assay type: functional
[29] = tested on: Staphylococcus aureus; assay: Antibacterial activity against Staphylococcus aureus ATCC 29213 assessed as concentration required for partial growth inhibition by CLSI broth microdilution method; assay type: functional
[30] = tested on: THP-1; assay: Cytotoxicity against human THP1 cells assessed as growth inhibition up to 32 ug/mL after 48 hrs by Alamar blue assay; assay type: cell-based; conditions: thp-1, 48 h; summary of the method: as §4
[31] = tested on: BALB/3T3; assay: Cytotoxicity against mouse BALB/3T3 cells assessed as growth inhibition up to 32 ug/mL after 48 hrs by Alamar blue assay; assay type: cell-based; conditions: balb/3t3, 48 h; summary of the method: as §4

Row | Compound | Activity [1] | Activity [2] | Activity [4] | Activity [5] | Activity [6] | MIC [9] [µg/mL] | MIC [10] [µg/mL] | MIC [11] [µg/mL] | MIC [12] [µg/mL] | MIC [13] [µg/mL] | MIC [14] [µg/mL] | MIC [15] [µg/mL] | MIC [16] [µg/mL] | MIC [17] [µg/mL] | MIC [18] [µg/mL] | IC50 [19] [µg/mL] | IC50 [20] [µg/mL] | MIC [21] [µg/mL] | MIC [22] [µg/mL] | MIC [23] [µg/mL] | further results
1 | CO[C@@]12[C@H](COC(N)=O)C3=C(C(=O)C(C)=C(N)C3=O)N1C[C@@H]1N[C@@H]12 | Active | – | – | – | – | – | – | – | – | – | – | – | – | – | – | – | – | – | – | – | –
2 | CC1(O)CC(=O)c2c(cc3cc(O)c(-c4c(O)cc5cc6c(c(O)c5c4O)C(=O)CC(C)(O)C6)c(O)c3c2O)C1 (single isomer, unassigned; atropisomer) [FLAVOMANNIN A] | – | inactive | inactive | inactive | inactive | > 64 | > 64 | > 64 | > 64 | > 64 | > 64 | > 64 | > 64 | 8 (≈ 14.6 µM) | 16 (≈ 29.3 µM) | > 32 | > 32 | > 64 | > 64 | 16 (≈ 29.3 µM) | fold change (FC) [1]: <2; Activity [3]: Active; growth inhibition (GI) [7]: Active; growth inhibition (GI) [8]: Dose-dependent effect
3 | COc1cc2cc3c(c(O)c2c(O)c1-c1c(O)cc2cc4c(c(O)c2c1O)C(=O)CC(C)(O)C4)C(=O)CC(C)(O)C3 (single isomer, unassigned; atropisomer) [FLAVOMANNIN C] | – | inactive | inactive | inactive | inactive | > 64 | > 64 | > 64 | > 64 | > 64 | 32 (≈ 57.1 µM) | > 64 | > 64 | 32 (≈ 57.1 µM) | 64 (≈ 114 µM) | > 32 | > 32 | > 64 | > 64 | 16 (≈ 28.5 µM) | growth inhibition (GI) [7]: Active; growth inhibition (GI) [8]: Dose-dependent effect
4 | COc1cc2cc3c(c(O)c2c(O)c1-c1c(O)cc2c(O)c4c(cc2c1O)CC(C)(O)CC4=O)C(=O)CC(C)(O)C3 (single isomer, unassigned; atropisomer) [FLAVOMANNIN D] | Active | – | inactive | inactive | inactive | > 64 | > 64 | > 64 | 64 (≈ 114 µM) | > 64 | 32 (≈ 57.1 µM) | > 64 | 64 (≈ 114 µM) | 8 (≈ 14.3 µM) | 8 (≈ 14.3 µM) | > 32 | > 32 | > 64 | 64 (≈ 114 µM) | 8 (≈ 14.3 µM) | concentration giving maximal yorB promoter induction [2]: 2 µg/mL; growth inhibition (GI) [7]: Active; growth inhibition (GI) [8]: Dose-dependent effect
5 | Cc1cc(O)c2c(c1)C(=O)c1cc(O)c(-c3c(O)cc4c(O)c5c(cc4c3O)CC(C)(O)CC5=O)c(O)c1C2=O (single isomer, unassigned; atropisomer) [Talaromannin B] | Active | – | inactive | inactive | inactive | > 64 | > 64 | > 64 | > 64 | > 64 | 64 (≈ 118 µM) | 64 (≈ 118 µM) | 32 (≈ 59 µM) | 16 (≈ 29.5 µM) | 16 (≈ 29.5 µM) | > 32 | > 32 | > 64 | 32 (≈ 59 µM) | 8 (≈ 14.7 µM) | concentration giving maximal yorB promoter induction [2]: 8 µg/mL; Activity [3]: Active; growth inhibition (GI) [7]: Active; growth inhibition (GI) [8]: Dose-dependent effect; MIC [24]: 8 µg/mL (≈ 14.7 µM)
6 | O=C(O)c1cn(C2CC2)c2cc(N3CCNCC3)c(F)cc2c1=O [CIPROFLOXACIN] | Active | – | – | – | – | – | – | – | – | – | – | – | – | – | – | – | – | – | – | – | Activity [25]: Active; fold change (FC) [26]: 20
7 | Cc1cc(O)c2c(c1)C(=O)c1cc(O)cc(O)c1C2=O [EMODIN] | inactive | inactive | inactive | inactive | inactive | > 64 | > 64 | > 64 | 16 (≈ 59.2 µM) | > 64 | 16 (≈ 59.2 µM) | > 64 | 1 (≈ 3.7 µM) | 2 (≈ 7.4 µM) | 4 (≈ 14.8 µM) | 32 (≈ 118 µM) | 32 (≈ 118 µM) | > 64 | > 64 | 4 (≈ 14.8 µM) | MIC [27]: 8 µg/mL (≈ 29.6 µM); MIC [28]: 2 µg/mL (≈ 7.4 µM); MIC [29]: 2 µg/mL (≈ 7.4 µM)
8 | Cc1cc(O)c2c(c1)C(=O)c1c(c(O)cc(O)c1-c1c(O)cc(O)c3c1C(=O)c1cc(C)cc(O)c1C3=O)C2=O [SKYRIN] | inactive | inactive | inactive | inactive | inactive | > 64 | > 64 | > 64 | 4 (≈ 7.43 µM) | 32 (≈ 59.4 µM) | 16 (≈ 29.7 µM) | > 64 | 4 (≈ 7.43 µM) | 4 (≈ 7.43 µM) | 4 (≈ 7.43 µM) | – | – | > 64 | > 64 | 2 (≈ 3.71 µM) | MIC [29]: 2 µg/mL (≈ 3.71 µM); growth inhibition (GI) [30]: Non-toxic; growth inhibition (GI) [31]: Non-toxic
